# Measured values gathered from unrelated publications.
# Each line is one published result; the experiments were not run side by side.
# ALK: ALK tyrosine kinase receptor (ALK, Homo sapiens, UniProt Q9UM73)
# ALK C1156Y: ALK tyrosine kinase receptor (ALK, Homo sapiens, UniProt Q9UM73, C1156Y)
# ALK L1196M: ALK tyrosine kinase receptor (ALK, Homo sapiens, UniProt Q9UM73, L1196M)
SMILES,target,assay,conditions,remaining binding
Cc1cnc(Nc2ccc(C(=O)N3CCC(N4CCCC4)CC3)cc2)nc1-c1cc2ccccc2s1,ALK,"binding, competition with immobilised ligand",1 µM,42%
C[C@@H](c1ccc(-n2cnc3c(N)ncnc32)cc1)N1CCc2nn(C)c(Cc3ccccc3)c2C1=O,ALK C1156Y,"binding, competition with immobilised ligand",0.1 µM,57%
COc1cnc(Nc2cccc(S(N)(=O)=O)c2)nc1N1CCN(c2ccccc2)CC1,ALK L1196M,"binding, competition with immobilised ligand",1 µM,100%
O=C(Nc1c[nH]nc1C(=O)NC1CCNCC1)c1cc(F)cc(F)c1,ALK C1156Y,"binding, competition with immobilised ligand",1 µM,100%
CCN1CCN(Cc2ccc(C(=O)Nc3ccc(C)c(Oc4ccc5c(c4)CC(=O)N5)c3)cc2C(F)(F)F)CC1,ALK,"binding, competition with immobilised ligand",1 µM,100%
CN(c1nccc(-c2cnn3ncccc23)n1)C1CC1,ALK L1196M,binding,1 µM,100%
O=C(NC[C@@H]1[C@H]2CN(C(=O)OCc3cc(C(F)(F)F)cc(C(F)(F)F)c3)C[C@@H]12)c1ccc2[nH]nnc2c1,ALK,"cell-free assay, competition with immobilised ligand",1 µM,79%
COc1cnc(Nc2cccc(S(N)(=O)=O)c2)nc1N1CCN(c2ccccc2)C(=O)C1,ALK,"binding, competition with immobilised ligand",1 µM,100%
C[C@@H]1CN(c2cc(-c3n[nH]c4ccc(OC5(C)CC5)cc34)ncn2)C[C@H](C)O1,ALK,"cell-free assay, competition with immobilised ligand",0.1 µM,65%
CN1CCN(c2ccc(Nc3nccc(-c4ccccc4)n3)cc2C(F)(F)F)CC1,ALK L1196M,binding,10 µM,100%
O=C(NCCCN1CCOCC1)c1ccc(Nc2nccc(-c3cc4ccccc4s3)n2)cc1,ALK,"binding, competition with immobilised ligand",1 µM,100%
Nc1ncc2c(n1)-c1c([nH]c3ccc(C#CC4CC4)cc13)CCCC2,ALK,"binding, competition with immobilised ligand",1 µM,95%
CC1CCCN1c1nccc(-c2cnn3ncccc23)n1 (centres unmarked),ALK C1156Y,binding,1 µM,48%
CNC(=O)[C@@H]1CC[C@@H](n2c(-c3ccc4cnccc4c3)nc3ccc(C(=O)NCc4cccc(C(N)=O)c4)cc32)C1,ALK L1196M,"binding, competition with immobilised ligand",1 µM,100%
C[C@H](c1ccc(F)cc1)N(Cc1cccc(C(=O)O)c1)C(=O)c1cnc2ccccc2c1,ALK,"cell-free assay, competition with immobilised ligand",1 µM,94%
O=C(NCCCN1CCOCC1)c1ccc(Nc2ncc(Cl)c(-c3ccc(Cl)s3)n2)cc1,ALK,"binding, competition with immobilised ligand",1 µM,67%
CO[C@H]1CC[C@H](CNc2ccc(S(=O)(=O)NC(=O)c3ccc(N4CCN(CC5=C(c6ccc(Cl)cc6)CC(C)(C)CC5)CC4)cc3Oc3cnc4[nH]ccc4c3)cc2[N+](=O)[O-])CC1,ALK,"cell-free assay, competition with immobilised ligand",1 µM,100%
COc1ccnn2ncc(-c3ccnc(N(C)C)n3)c12,ALK,binding,1 µM,96%
C=CC(=O)N1CCC(C(=O)NCC(=O)N2CCN(c3nc(-c4cnc(N)nc4C(F)F)nc(N4CCOCC4)n3)CC2)CC1,ALK,"binding, competition with immobilised ligand",1 µM,71%
N[C@@H]1CCN(c2nccc(-c3cnn4ncccc34)n2)C1,ALK L1196M,binding,1 µM,100%
NS(=O)(=O)c1cc(NC(=O)Cc2ccccc2)ccc1Oc1cccc(Cl)c1,ALK C1156Y,"cell-free assay, competition with immobilised ligand",1 µM,88%
FC(F)(F)Oc1cccc(-c2cnc3ccc(-c4ccncc4)nn23)c1,ALK,"cell-free assay, competition with immobilised ligand",5 µM,100%
CN(C)c1nccc(-c2cnc3ncccn23)n1,ALK,binding,1 µM,73%
c1cncc(-c2cccc(Nc3nccc(NC4CCCCC4)n3)c2)c1,ALK L1196M,"binding, competition with immobilised ligand",10 µM,57%
C[C@@H]1CN(c2cc(-c3nn(C)c4ccc(OC5(C)CC5)cc34)ncn2)C[C@H](C)O1,ALK C1156Y,"cell-free assay, competition with immobilised ligand",1 µM,82%
O=C(NCC1CCOCC1)c1n[nH]cc1NC(=O)c1c(F)cccc1F,ALK C1156Y,"binding, competition with immobilised ligand",1 µM,99%
O=C(c1ccc(Nc2nccc(-c3cc4ccccc4s3)n2)cc1)N1CCC(N2CCCC2)CC1,ALK,"binding, competition with immobilised ligand",1 µM,84%
CO[C@@H](C)c1c(Nc2ccc([C@H](N(C)C(=O)C3CCS(=O)(=O)CC3)C(F)(F)F)cc2)cnc2cc(Cl)nn12,ALK L1196M,"cell-free assay, competition with immobilised ligand",1 µM,100%
COc1ncc2cc3ccccc3nc2c1C#N,ALK,"cell-free assay, competition with immobilised ligand",5 µM,81%
F[C@@H]1CCN(c2nccc(-c3cnn4ncccc34)n2)C1,ALK C1156Y,binding,1 µM,100%
O=C(c1ccc(Nc2ncc(Cl)c(-c3cc4ccccc4s3)n2)cc1)N1CCC(N2CCCC2)CC1,ALK C1156Y,"binding, competition with immobilised ligand",1 µM,59%
C[C@@H]1CCN(c2nccc(-c3cnn4ncccc34)n2)C1,ALK C1156Y,binding,1 µM,91%
CC1=C(C#N)[C@@H](c2ccc3[nH]nc(C)c3c2)C(C#N)=C(c2ccc(Cl)cc2)N1,ALK C1156Y,"cell-free assay, competition with immobilised ligand",1 µM,100%
CN(C)c1nccc(-c2cnn3ncccc23)n1,ALK C1156Y,binding,1 µM,71%
O=C(c1ccc(Nc2ncc(Cl)c(-c3ccc(Cl)s3)n2)cc1)N1CCC(N2CCCC2)CC1,ALK L1196M,"binding, competition with immobilised ligand",1 µM,67%
